The source of these data is ChEMBL document CHEMBL1129688, “ATP-citrate lyase as a target for hypolipidemic intervention. Design and synthesis of 2-substituted butanedioic acids as novel, potent inhibitors of the enzyme” (J Med Chem, 1996).

Experiment [1] concerns HepG2. As to the kind of experiment: Percent control of ATP levels in human hepatoma cell line, HepG2 at 1000 uM concentration. The class given is functional. In a few lines: (§1)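 Serum-starved HepG2 cells (grown to 80–90% confluence in DMEM/10% FCS, then overnight without serum) were exposed to vehicle or compound at the stated final concentration for 2.5 h. Cellular ATP was then measured as a toxicity check and expressed as % of vehicle control.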

Experiment [2] concerns HepG2. As to the kind of experiment: Percent reduction of fatty acid synthesis in human hepatoma cell line HepG2 at 100 uM concentration. The class given is functional. More on the design: scale not given: the % may be the effect or the level left. The method in brief: (§2)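 HepG2 cells were grown in DMEM with Hepes, bicarbonate, glutamine and 10% FCS to 80–90% confluence, then kept overnight serum-free. Vehicle or compound was added at the stated final concentration for 2.5 h. ³H2O (71 μCi/mmol) was present for the final 90 min. Synthesis rates came from ³H incorporated into cellular cholesterol or fatty acids, relative to vehicle control.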

For experiment [3], the system named is HepG2. As to the kind of experiment: Percent control of ATP levels in human hepatoma cell line, HepG2 at 100 uM concentration. The class given is functional. The method in brief: as §1
The test system of experiment [4] is HepG2. Kind of experiment: Percent reduction of fatty acid synthesis in human hepatoma cell line HepG2 at 1000 uM concentration. The class given is functional. The method in brief: as §2
For experiment [5], the system named is HepG2. Kind of experiment: Percent reduction of cholesterol synthesis in human hepatoma cell line HepG2 at 1000 uM concentration. The class given is functional. The method in brief:
as §2

Experiment [6] addresses T1, ATP-citrate synthase (Rattus norvegicus, UniProt P16638).
T1 sequence (P16638 whole entry): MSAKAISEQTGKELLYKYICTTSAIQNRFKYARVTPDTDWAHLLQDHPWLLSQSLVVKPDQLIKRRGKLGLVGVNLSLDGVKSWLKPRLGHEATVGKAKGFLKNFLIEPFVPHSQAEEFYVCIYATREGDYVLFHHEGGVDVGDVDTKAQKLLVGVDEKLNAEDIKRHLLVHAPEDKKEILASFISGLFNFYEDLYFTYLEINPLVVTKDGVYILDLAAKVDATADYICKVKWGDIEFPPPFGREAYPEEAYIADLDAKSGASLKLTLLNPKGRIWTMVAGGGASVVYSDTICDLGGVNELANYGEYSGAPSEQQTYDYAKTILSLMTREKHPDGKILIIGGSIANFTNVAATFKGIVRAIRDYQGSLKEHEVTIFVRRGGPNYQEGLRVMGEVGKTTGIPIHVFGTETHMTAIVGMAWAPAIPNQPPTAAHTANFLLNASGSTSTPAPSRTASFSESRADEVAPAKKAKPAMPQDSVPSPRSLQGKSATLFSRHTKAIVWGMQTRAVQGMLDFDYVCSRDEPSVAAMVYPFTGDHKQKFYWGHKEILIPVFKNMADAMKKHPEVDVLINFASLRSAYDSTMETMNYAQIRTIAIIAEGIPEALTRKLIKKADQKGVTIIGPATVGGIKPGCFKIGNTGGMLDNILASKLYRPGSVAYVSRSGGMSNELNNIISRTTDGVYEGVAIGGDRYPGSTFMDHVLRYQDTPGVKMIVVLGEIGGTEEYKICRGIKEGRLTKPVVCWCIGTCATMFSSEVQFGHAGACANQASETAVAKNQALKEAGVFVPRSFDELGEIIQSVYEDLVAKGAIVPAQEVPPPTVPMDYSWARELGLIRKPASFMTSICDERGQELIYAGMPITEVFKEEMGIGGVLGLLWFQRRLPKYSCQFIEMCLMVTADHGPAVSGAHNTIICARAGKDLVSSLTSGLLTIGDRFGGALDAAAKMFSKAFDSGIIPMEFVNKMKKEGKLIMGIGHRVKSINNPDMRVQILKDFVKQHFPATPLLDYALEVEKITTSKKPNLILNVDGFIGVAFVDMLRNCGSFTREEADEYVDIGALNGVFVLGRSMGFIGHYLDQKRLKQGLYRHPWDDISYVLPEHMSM
Kind of experiment: Inhibition of recombinant ATP-Citrate Lyase activity as […] dehydrogenase catalyzed reduction of oxaloacetate by NADH. To be noted: in the assay text read “purified rat ATP-Citrate Lyase” for “recombinant ATP-Citrate Lyase”. The method in brief:
(§3)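 Purified rat ACL or recombinant human ACL was assayed by coupling oxaloacetate formation to malate dehydrogenase reduction with NADH. Buffer: Tris 100 mM pH 8.0, MgCl2 10 mM, KCl 10 mM, DTT 10 mM, plus ATP and NADH. CoA was 200 μM, and citrate was added to 100 μM (its Km) to start the reaction. A340 decrease was followed over 20 min. Ki came from fitting v = Vmax/(2 + [I]/Ki), assuming citrate-competitive inhibition.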

Experiment [7] relates to HepG2. As to the kind of experiment: Percent reduction of cholesterol synthesis in human hepatoma cell line, HepG2 at 100 uM concentration. The experiment is classed as functional. Set-up: scale not given: the % may be the effect or the level left. In a few lines:
as §2

Experiment [8] deals with HepG2. As to the kind of experiment: Percent control of ATP levels in human hepatoma cell line HepG2 at 100 uM concentration. The experiment is classed as functional. The method in brief:
as §1

Experiment [9] deals with HepG2. As to the kind of experiment: Percent reduction of fatty acid synthesis in human hepatoma cell line HepG2 at 300 uM concentration. Set-up: scale not given: the % may be the effect or the level left. The class given is functional. The method in brief: as §2
Experiment [10] has as its system HepG2. As to the kind of experiment: Percent control of ATP levels in human hepatoma cell line HepG2 at 300 uM concentration. The experiment is classed as functional. The method in brief:
as §1

Experiment [11] relates to HepG2. Kind of experiment: Percent control of ATP levels in human hepatoma cell line HepG2 at 1000 uM concentration. The class given is functional. The method in brief:
as §1

The subject of experiment [12] is HepG2. As to the kind of experiment: Percent reduction of cholesterol synthesis in human hepatoma cell line HepG2 at 300 uM concentration. The class given is functional. Set-up: scale not given: the % may be the effect or the level left. The method in brief: as §2
The target in experiment [13] is T2, ATP-citrate synthase (Homo sapiens) (UniProt P53396).
T2 sequence (whole entry): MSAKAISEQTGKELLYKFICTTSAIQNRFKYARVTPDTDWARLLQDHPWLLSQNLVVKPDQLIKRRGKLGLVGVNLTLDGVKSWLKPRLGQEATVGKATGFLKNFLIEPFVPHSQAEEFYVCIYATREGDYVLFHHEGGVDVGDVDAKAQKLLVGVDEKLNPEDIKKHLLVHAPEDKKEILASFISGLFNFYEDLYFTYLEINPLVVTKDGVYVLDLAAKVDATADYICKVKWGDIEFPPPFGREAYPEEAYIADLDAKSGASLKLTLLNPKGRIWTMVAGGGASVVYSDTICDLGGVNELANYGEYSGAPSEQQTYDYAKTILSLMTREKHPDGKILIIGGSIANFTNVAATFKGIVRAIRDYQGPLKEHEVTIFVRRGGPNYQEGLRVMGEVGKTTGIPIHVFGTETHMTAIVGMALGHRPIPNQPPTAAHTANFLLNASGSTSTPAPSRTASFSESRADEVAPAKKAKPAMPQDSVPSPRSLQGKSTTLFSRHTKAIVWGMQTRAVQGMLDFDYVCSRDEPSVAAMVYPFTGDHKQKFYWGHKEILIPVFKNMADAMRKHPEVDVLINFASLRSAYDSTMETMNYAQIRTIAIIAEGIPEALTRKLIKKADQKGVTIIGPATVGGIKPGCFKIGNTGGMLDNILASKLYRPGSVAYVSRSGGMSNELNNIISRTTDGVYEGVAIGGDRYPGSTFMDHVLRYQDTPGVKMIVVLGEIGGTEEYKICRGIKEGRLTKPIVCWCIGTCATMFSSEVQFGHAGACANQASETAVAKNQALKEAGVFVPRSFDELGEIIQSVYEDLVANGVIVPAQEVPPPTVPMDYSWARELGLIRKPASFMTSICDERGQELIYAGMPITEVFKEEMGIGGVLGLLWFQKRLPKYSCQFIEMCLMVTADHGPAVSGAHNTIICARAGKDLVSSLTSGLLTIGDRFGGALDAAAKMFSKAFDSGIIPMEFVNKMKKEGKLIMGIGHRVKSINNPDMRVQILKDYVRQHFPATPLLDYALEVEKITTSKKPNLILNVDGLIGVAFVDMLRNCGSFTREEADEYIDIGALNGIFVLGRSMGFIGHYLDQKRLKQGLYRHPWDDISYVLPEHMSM
Kind of experiment: (§4) Inhibitory activity against human recombinant ATP-Citrate Lyase activity was measured by the […] dehydrogenase catalyzed reduction of oxaloacetate by NADH. To be noted: concentration not given here. In a few lines: as §3

In experiment [14] the test system is HepG2. Kind of experiment: Percent reduction of fatty acid synthesis in human hepatoma cell line HepG2 at 10 uM concentration. The experiment is classed as functional. Set-up: scale not given: the % may be the effect or the level left. In a few lines: as §2
Experiment [15] relates to HepG2. Kind of experiment: Percent control of ATP levels in human hepatoma cell line HepG2 at 10 uM concentration. The experiment is classed as functional. The method in brief: as §1
In experiment [16] the test system is HepG2. As to the kind of experiment: Percent reduction of cholesterol synthesis in human hepatoma cell line HepG2 at 10 uM concentration. The class given is functional. Set-up: scale not given: the % may be the effect or the level left. In a few lines:
as §2

The target in experiment [17] is T1, ATP-citrate synthase. Kind of experiment: Inhibitory activity against rat ATP-citrate lyase activity by the […] dehydrogenase catalyzed reduction of oxaloacetate by NADH. In a few lines: as §3
Experiment [18] concerns the target T3, ATP-citrate synthase (Homo sapiens, UniProt P53396).
T3 sequence (P53396 whole entry): T2 sequence (whole entry)
Kind of experiment: Inhibitory activity against human recombinant ATP-Citrate Lyase was measured by the […] dehydrogenase catalyzed reduction of oxaloacetate by NADH. The method in brief:
as §3

The target in experiment [19] is T3, ATP-citrate synthase. The experiment is described as §4. In a few lines:
as §3

Usually Ki stands for the dissociation constant of the complex between target and ligand, obtained from inhibition or displacement. The term inhibition denotes the percentage by which the read-out fell short of the control.

`CC(=O)OCOC(=O)CC(O)(CSCCCCCCc1ccc(Cl)cc1Cl)C(=O)OCOC(C)=O` (stereo not drawn): the Control stood at 60% with HepG2 [1], 100% with HepG2 [2] and 111% in the experiment on HepG2 [3]. The “Fatty acid synthesis (% of vehicle control)” value in the experiment on HepG2 [4] is 16%. Further, the “Cholesterol synthesis (% of vehicle control)” value in the experiment with HepG2 [5] amounted to 13%.

For the molecule `COc1ccc(CCCCCCSCC(O)(CC(=O)O)C(=O)O)cc1` (stereo not drawn), the inhibition constant (Ki) at ATP-citrate synthase [6] worked out at 280 µM.

`O=C(O)C[C@@](O)(C(=O)O)[C@H](O)C(=O)O`: the Control in the experiment on HepG2 [2] turned out to be 87%; with HepG2 [7], 110%; in the experiment on HepG2 [8], 100%; in the experiment with HepG2 [9], 79%; with HepG2 [10], 103%; in the experiment on HepG2 [11], 104%. Also, the Control in the experiment on HepG2 [12] was determined as 40%. Moreover, the “Fatty acid synthesis (% of vehicle control)” value with HepG2 [4] turned out to be 57%. In addition, in the experiment on HepG2 [5], the “Cholesterol synthesis (% of vehicle control)” value is 15%.

Consider `O=C(O)CC(O)(CSCCCCCCc1ccccn1)C(=O)O` (stereo not drawn), for which, in experiment [13], the inhibition amounted to 30%.

`O=C(O)CC(O)(CSCCCCCCc1cccnc1)C(=O)O` (stereo not drawn): in [13], the inhibition is 35%.

As for `O=C(O)CC(O)(CC(=O)CCCCCCc1ccc(Cl)cc1Cl)C(=O)O` (stereo not drawn), the Control was found to be 98% in the experiment on HepG2 [14], 102% in the experiment with HepG2 [15], 108% with HepG2 [16] and 107% in the experiment with HepG2 [11]. Moreover, in the experiment on HepG2 [4], the “Fatty acid synthesis (% of vehicle control)” value was 102%. Moreover, the “Cholesterol synthesis (% of vehicle control)” value with HepG2 [5] was 102%. This molecule also showed a Ki on ATP-citrate synthase [17] of 1.2 µM.

As to `Cc1ccc(CCCCCCSCC(O)(CC(=O)O)C(=O)O)c(C)c1` (stereo not drawn), on ATP-citrate synthase [6], the Ki is 160 µM.

For `O=C(O)CC(O)(CSCCCCCCc1ccccc1)C(=O)O` (stereo not drawn), the Ki stood at 710 µM at ATP-citrate synthase [6] and 320 µM on ATP-citrate synthase [18].

`O=C(O)CC(O)(CSCCCc1ccc2ccccc2c1)C(=O)O` (stereo not drawn): the Ki on ATP-citrate synthase [19] was 300 µM.
